Reference: ChEMBL document CHEMBL1136049, “Synthesis of syn- and anti-1-amino-3-[18F]fluoromethyl-cyclobutane-1-carboxylic acid (FMACBC), potential PET ligands for tumor detection” (J Med Chem, 2002)

What was measured:
Rattus norvegicus [1] = species on record: Rattus norvegicus; test: Radioactivity distribution in liver of tumor-bearing fischer rat after injection of syn-[18F]-FMACBC after 5 min; format: ADME, organism-based; details: in vivo
Outline: (§1)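 Male Fischer 344 rats with intracranial 9L gliosarcoma (4 × 10^4 cells stereotaxically implanted; used 17–19 days after implantation). About 35 μCi tracer in 0.3 mL sterile water was given by tail vein to awake, restrained rats. Rats were killed at 5, 60 or 120 min. Tissues, tumor and contralateral brain were weighed and gamma counted, decay-corrected, and expressed as %ID/g; n = 3–5 per time point.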

Rattus norvegicus [2] = species on record: Rattus norvegicus; test: Radioactivity distribution in brain of tumor-bearing fischer rat after injection of syn-[18F]-FMACBC after 120 min; format: ADME, organism-based; details: in vivo, 2 h
Outline: (§2)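 Male Fischer 344 rats carrying intracranial rat 9L gliosarcoma, made by stereotaxic injection of 4 × 10^4 cells 17–19 days before. Awake restrained rats received ~35 μCi of 18F tracer in 0.3 mL sterile water IV by tail vein and were killed at 5, 60 or 120 min, n = 3–5. Tissues were weighed, gamma-counted, decay-corrected and expressed as % injected dose per gram.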

Rattus norvegicus [3] = species on record: Rattus norvegicus; test: Radioactivity distribution in spleen of normal fischer rat after injection of anti-[18F]FMACBC after 60 min.; format: ADME, organism-based; details: in vivo, 1 h
Outline: (§3)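 Normal male Fischer 344 rats (200–250 g) were anesthetised with ketamine:xylazine i.m. and given about 85 μCi tracer in 0.3 mL sterile water via a tail vein catheter. Groups of four were killed at 5, 30, 60 and 120 min. Selected tissues were weighed and gamma counted with dose standards, decay-corrected, and expressed as mean %ID/g.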

Rattus norvegicus [4] = species on record: Rattus norvegicus; test: Radioactivity distribution in liver of tumor-bearing fischer rat after injection of anti-[18F]FMACBC after 5 min; format: ADME, organism-based; details: in vivo; outline: as §1
Rattus norvegicus [5] = species on record: Rattus norvegicus; test: Radioactivity distribution in bone of normal fischer rat after injection of anti-[18F]FMACBC after 5 min.; format: ADME, organism-based, Bone element; details: in vivo
Outline: (§4)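 Male Fischer 344 rats (200–250 g), normal, fed ad libitum, given ~85 μCi of 18F tracer in 0.3 mL sterile water IV through a tail vein catheter. Anesthesia was ketamine:xylazine IM. Groups of four were killed at 5, 30, 60 and 120 min. Tissues were weighed and gamma-counted against dose standards, decay-corrected, and expressed as mean % injected dose per gram.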

Rattus norvegicus [6] = species on record: Rattus norvegicus; test: Radioactivity distribution in pancreas of tumor-bearing fischer rat after injection of syn-[18F]-FMACBC after 5 min; format: ADME, organism-based; details: in vivo; outline: as §1
Rattus norvegicus [7] = species on record: Rattus norvegicus; test: Radioactivity distribution in kidney of tumor-bearing fischer rat after injection of anti-[18F]FMACBC after 5 min; format: ADME, organism-based; details: in vivo; outline: as §2
Rattus norvegicus [8] = species on record: Rattus norvegicus; test: Radioactivity distribution in muscle of tumor-bearing fischer rat after injection of syn-[18F]-FMACBC after 60 min; format: ADME, organism-based, Muscle tissue; details: in vivo, 1 h; outline: as §1
Rattus norvegicus [9] = species on record: Rattus norvegicus; test: Radioactivity distribution in liver of normal fischer rat after injection of syn-[18F]-FMACBC after 5 min.; format: ADME, organism-based; details: in vivo; outline: as §4
Rattus norvegicus [10] = species on record: Rattus norvegicus; test: Radioactivity distribution in blood of normal fischer rat after injection of syn-[18F]-FMACBC after 5 min.; format: ADME, organism-based; details: in vivo; outline: as §4
Rattus norvegicus [11] = species on record: Rattus norvegicus; test: Radioactivity distribution in kidney of normal fischer rat after injection of syn-[18F]-FMACBC after 60 min.; format: ADME, organism-based; details: in vivo, 1 h; outline: as §4
Rattus norvegicus [12] = species on record: Rattus norvegicus; test: Radioactivity distribution in brain of normal fischer rat after injection of anti-[18F]FMACBC after 120 min.; format: ADME, organism-based; details: in vivo, 2 h; outline: as §4
Rattus norvegicus [13] = species on record: Rattus norvegicus; test: Radioactivity distribution in brain of normal fischer rat after injection of syn-[18F]-FMACBC after 5 min.; format: ADME, organism-based; details: in vivo; outline: as §4
Rattus norvegicus [14] = species on record: Rattus norvegicus; test: Radioactivity distribution in kidney of normal fischer rat after injection of anti-[18F]FMACBC after 30 min.; format: ADME, organism-based; details: in vivo, 0.5 h; outline: as §4
Rattus norvegicus [15] = species on record: Rattus norvegicus; test: Radioactivity distribution in liver of normal fischer rat after injection of anti-[18F]FMACBC after 5 min.; format: ADME, organism-based; details: in vivo; outline: as §4
Rattus norvegicus [16] = species on record: Rattus norvegicus; test: Radioactivity distribution in pancreas of tumor-bearing fischer rat after injection of syn-[18F]-FMACBC after 60 min; format: ADME, organism-based; details: in vivo, 1 h; outline: as §1
Rattus norvegicus [17] = species on record: Rattus norvegicus; test: Radioactivity distribution in kidney of tumor-bearing fischer rat after injection of anti-[18F]FMACBC after 120 min; format: ADME, organism-based; details: in vivo, 2 h; outline: as §2
Rattus norvegicus [18] = species on record: Rattus norvegicus; test: Radioactivity distribution in tumor of tumor-bearing fischer rat after injection of syn-[18F]-FMACBC after 5 min; format: ADME, organism-based; details: in vivo; outline: as §1
Rattus norvegicus [19] = species on record: Rattus norvegicus; test: Radioactivity distribution in muscle of normal fischer rat after injection of syn-[18F]-FMACBC after 60 min.; format: ADME, organism-based, Muscle tissue; details: in vivo, 1 h; outline: as §3
Rattus norvegicus [20] = species on record: Rattus norvegicus; test: Radioactivity distribution in brain of tumor-bearing fischer rat after injection of anti-[18F]FMACBC after 5 min; format: ADME, organism-based; details: in vivo; outline: as §2
Rattus norvegicus [21] = species on record: Rattus norvegicus; test: Radioactivity distribution in bone of normal fischer rat after injection of syn-[18F]-FMACBC after 120 min.; format: ADME, organism-based, Bone element; details: in vivo, 2 h; outline: as §4
Rattus norvegicus [22] = species on record: Rattus norvegicus; test: Radioactivity distribution in pancreas of normal fischer rat after injection of syn-[18F]-FMACBC after 60 min.; format: ADME, organism-based; details: in vivo, 1 h; outline: as §3
Rattus norvegicus [23] = species on record: Rattus norvegicus; test: Radioactivity distribution in heart of tumor-bearing fischer rat after injection of anti-[18F]FMACBC after 120 min; format: ADME, organism-based; details: in vivo, 2 h; outline: as §2
Rattus norvegicus [24] = species on record: Rattus norvegicus; test: Radioactivity distribution in bone of tumor-bearing fischer rat after injection of syn-[18F]-FMACBC after 5 min; format: ADME, organism-based, Bone element; details: in vivo; outline: as §2
Rattus norvegicus [25] = species on record: Rattus norvegicus; test: Radioactivity distribution in spleen of normal fischer rat after injection of anti-[18F]FMACBC after 5 min.; format: ADME, organism-based; details: in vivo; outline: as §3
Rattus norvegicus [26] = species on record: Rattus norvegicus; test: Radioactivity distribution in lung of tumor-bearing fischer rat after injection of syn-[18F]-FMACBC after 120 min; format: ADME, organism-based; details: in vivo, 2 h; outline: as §1
Rattus norvegicus [27] = species on record: Rattus norvegicus; test: Radioactivity distribution in heart of tumor-bearing fischer rat after injection of syn-[18F]-FMACBC after 120 min; format: ADME, organism-based; details: in vivo, 2 h; outline: as §2
Rattus norvegicus [28] = species on record: Rattus norvegicus; test: Radioactivity distribution in pancreas of tumor-bearing fischer rat after injection of anti-[18F]FMACBC after 5 min; format: ADME, organism-based; details: in vivo; outline: as §1
Rattus norvegicus [29] = species on record: Rattus norvegicus; test: Radioactivity distribution in bone of normal fischer rat after injection of syn-[18F]-FMACBC after 30 min.; format: ADME, organism-based, Bone element; details: in vivo, 0.5 h; outline: as §4
Rattus norvegicus [30] = species on record: Rattus norvegicus; test: Radioactivity distribution in lungs of normal fischer rat after injection of syn-[18F]-FMACBC after 5 min.; format: ADME, organism-based, Lung; details: in vivo; outline: as §3
Rattus norvegicus [31] = species on record: Rattus norvegicus; test: Radioactivity distribution in liver of tumor-bearing fischer rat after injection of syn-[18F]-FMACBC after 120 min; format: ADME, organism-based; details: in vivo, 2 h; outline: as §1
Rattus norvegicus [32] = species on record: Rattus norvegicus; test: Radioactivity distribution in lung of tumor-bearing fischer rat after injection of anti-[18F]FMACBC after 5 min; format: ADME, organism-based; details: in vivo; outline: as §1
Rattus norvegicus [33] = species on record: Rattus norvegicus; test: Radioactivity distribution in bone of tumor-bearing fischer rat after injection of syn-[18F]-FMACBC after 60 min; format: ADME, organism-based, Bone element; details: in vivo, 1 h; outline: as §2
Rattus norvegicus [34] = species on record: Rattus norvegicus; test: Radioactivity distribution in testis of tumor-bearing fischer rat after injection of syn-[18F]-FMACBC after 5 min; format: ADME, organism-based; details: in vivo; outline: as §1
Rattus norvegicus [35] = species on record: Rattus norvegicus; test: Radioactivity distribution in lung of normal fischer rat after injection of anti-[18F]FMACBC after 60 min.; format: ADME, organism-based; details: in vivo, 1 h; outline: as §3
Rattus norvegicus [36] = species on record: Rattus norvegicus; test: Radioactivity distribution in tumor of tumor-bearing fischer rat after injection of anti-[18F]FMACBC after 5 min; format: ADME, organism-based; details: in vivo; outline: as §1
Rattus norvegicus [37] = species on record: Rattus norvegicus; test: Radioactivity distribution in pancreas of normal fischer rat after injection of anti-[18F]FMACBC after 120 min.; format: ADME, organism-based; details: in vivo, 2 h; outline: as §3
Rattus norvegicus [38] = species on record: Rattus norvegicus; test: Radioactivity distribution in heart of normal fischer rat after injection of syn-[18F]-FMACBC after 5 min.; format: ADME, organism-based; details: in vivo; outline: as §4
Rattus norvegicus [39] = species on record: Rattus norvegicus; test: Radioactivity distribution in kidney of normal fischer rat after injection of syn-[18F]-FMACBC after 120 min.; format: ADME, organism-based; details: in vivo, 2 h; outline: as §4
Rattus norvegicus [40] = species on record: Rattus norvegicus; test: Radioactivity distribution in kidney of tumor-bearing fischer rat after injection of syn-[18F]-FMACBC after 60 min; format: ADME, organism-based; details: in vivo, 1 h; outline: as §2
Rattus norvegicus [41] = species on record: Rattus norvegicus; test: Radioactivity distribution in pancreas of tumor-bearing fischer rat after injection of anti-[18F]FMACBC after 60 min; format: ADME, organism-based; details: in vivo, 1 h; outline: as §1

N[C@]1(C(=O)O)C[C@@H](CF)C1
ID/g (Rattus norvegicus [1]): 0.64%
ID/g (Rattus norvegicus [2]): 0.27%
ID/g (Rattus norvegicus [3]): 0.48%
ID/g (Rattus norvegicus [4]): 0.87%
ID/g (Rattus norvegicus [5]): 0.52%
ID/g (Rattus norvegicus [6]): 3.19%
ID/g (Rattus norvegicus [7]): 0.96%
ID/g (Rattus norvegicus [8]): 0.54%
ID/g (Rattus norvegicus [9]): 0.66%
ID/g (Rattus norvegicus [10]): 0.53%
ID/g (Rattus norvegicus [11]): 0.45%
ID/g (Rattus norvegicus [12]): 0.25%
ID/g (Rattus norvegicus [13]): 0.26%
ID/g (Rattus norvegicus [14]): 0.67%
ID/g (Rattus norvegicus [15]): 0.81%
ID/g (Rattus norvegicus [16]): 2.08%
ID/g (Rattus norvegicus [17]): 0.79%
ID/g (Rattus norvegicus [18]): 1.16%
ID/g (Rattus norvegicus [19]): 0.61%
ID/g (Rattus norvegicus [20]): 0.17%
ID/g (Rattus norvegicus [21]): 0.32%
ID/g (Rattus norvegicus [22]): 3.13%
ID/g (Rattus norvegicus [23]): 0.52%
ID/g (Rattus norvegicus [24]): 0.26%
ID/g (Rattus norvegicus [25]): 1.03%
ID/g (Rattus norvegicus [26]): 0.26%
ID/g (Rattus norvegicus [27]): 0.33%
ID/g (Rattus norvegicus [28]): 3.26%
ID/g (Rattus norvegicus [29]): 0.32%
ID/g (Rattus norvegicus [30]): 0.75%
ID/g (Rattus norvegicus [31]): 0.25%
ID/g (Rattus norvegicus [32]): 0.55%
ID/g (Rattus norvegicus [33]): 0.12%
ID/g (Rattus norvegicus [34]): 0.19%
ID/g (Rattus norvegicus [35]): 0.41%
ID/g (Rattus norvegicus [36]): 1.28%
ID/g (Rattus norvegicus [37]): 4.09%
ID/g (Rattus norvegicus [38]): 0.63%
ID/g (Rattus norvegicus [39]): 0.46%
ID/g (Rattus norvegicus [40]): 0.42%
ID/g (Rattus norvegicus [41]): 2.48%
